≈ marks a conversion by molar mass, not a printed value.
Key:
[1] = system: P. falciparum (Pf3D7); assay: Parasitemia and suppression of Pf3D7 culture after 72 h of treatment; format: cell-based, Plasmodium falciparum; details: for percentage suppression of parasitemia: concentration not given
[2] = system: A549 cells; assay: MTT cell viability assay, A549; format: cell-based, Human; details: IC50 Vero cells / IC50 A549 cells
[3] = system: P. falciparum (Pf3D7); assay: SYBR green I fluorescence antiplasmodial assay; format: cell-based, Plasmodium falciparum; details: for selectivity index (SI) towards Pf3D7: antimalarial selectivity, way of calculation not stated
In short: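 Chloroquine-sensitive P. falciparum 3D7 was grown in O+ human erythrocytes (4% haematocrit) in RPMI 1640 with 25 mM HEPES and 0.5% Albumax I, at 37 °C under 5% O2/5% CO2/90% N2. Sorbitol-synchronised rings (2% haematocrit, 1% parasitaemia) got increasing concentrations in water. SYBR Green I was read after 0.08% Triton X-100, 1 h at 37 °C in the dark (ex 485/em 530 nm), chloroquine-well counts subtracted. IC50 came from dose–response curves.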

Row | SMILES | % Parasitemia ([1]; 12.5 μg mL^−1, 72 h) [%] | % Suppression ([1]; 12.5 μg mL^−1, 72 h) [%] | % Parasitemia ([1]; 100 μg mL^−1, 72 h) [%] | percentage suppression of parasitemia [1] [%] | Selectivity Index (SI) [2] | % Suppression ([1]; 100 μg mL^−1, 72 h) [%] | IC50 ([3]; Plasmodium falciparum, 72 h, read-out: IC50 µM Pf3D7) [µg/mL] | selectivity index (SI) towards Pf3D7 [3]
1 | C/C(=N/NC(=O)c1cn(-c2ccccc2)nc1-c1ccc(F)cc1)c1c(O)cc(C)oc1=O [3a, (Z)-3-(4-fluorophenyl)-N′-(1-(4-hydroxy-6-methyl-2-oxo-2H-pyran-3-yl)ethylidene)-1-phenyl-1H-pyrazole-4-carbohydrazide] | 93.33 | 6.67 | 2.95 | 97 | 2.78 |  |  | 
2 | C/C(=N/NC(=O)c1cn(-c2ccccc2)nc1-c1ccc(Cl)cc1)c1c(O)cc(C)oc1=O [3b, (Z)-3-(4-chlorophenyl)-N′-(1-(4-hydroxy-6-methyl-2-oxo-2H-pyran-3-yl)ethylidene)-1-phenyl-1H-pyrazole-4-carbohydrazide] | 68.38 | 31.62 | 62.57 |  | 3.25 | 37.43 |  | 
3 | C/C(=N/NC(=O)c1cn(-c2ccccc2)nc1-c1ccc(Br)cc1)c1c(O)cc(C)oc1=O [3c, (Z)-3-(4-bromophenyl)-N′-(1-(4-hydroxy-6-methyl-2-oxo-2H-pyran-3-yl)ethylidene)-1-phenyl-1H-pyrazole-4-carbohydrazide] | 52.90 | 47.10 | 5.81 |  |  | 94.19 |  | 
4 | C/C(=N/NC(=O)c1cn(-c2ccccc2)nc1-c1ccc(C)cc1)c1c(O)cc(C)oc1=O [3d, (Z)-3-(4-methylphenyl)-N′-(1-(4-hydroxy-6-methyl-2-oxo-2H-pyran-3-yl)ethylidene)-1-phenyl-1H-pyrazole-4-carbohydrazide] | 42.19 | 57.81 | 2.47 | 97 |  |  | 5.2 (≈ 11.8 µM) | 18.38
5 | C/C(=N/NC(=O)c1cn(-c2ccccc2)nc1-c1ccccc1)c1c(O)cc(C)oc1=O [3e, (Z)-N′-(1-(4-hydroxy-6-methyl-2-oxo-2H-pyran-3-yl)ethylidene)-1,3-diphenyl-1H-pyrazole-4-carbohydrazide] | 73.81 | 26.19 | 37.62 |  | 4.56 | 62.38 |  | 9.48
6 | CCN(CC)CCCC(C)Nc1ccnc2cc(Cl)ccc12 (stereo not drawn) [CQ, Chloroquine, reference compound] | 0.95 | 99.05 | 0.95 |  |  | 99.05 |  | 
7 | N.N.O=C([O-])C1(C(=O)[O-])CCC1.[Pt+2] [Carboplatin, reference compound] |  |  |  |  | 2.57 |  |  | 
8 | N.N.[Cl][Pt][Cl] [Cisplatin, reference compound] |  |  |  |  | 1.35 |  |  | 
9 | C[C@@H]1C[C@H]2[C@@H]3CCC4=CC(=O)C=C[C@]4(C)[C@@]3(F)[C@@H](O)C[C@]2(C)[C@@]1(O)C(=O)CO [Dexamethasone, reference compound] |  |  |  |  | 0.23 |  |  | 

From publication PMC12580983 (RSC Advances, 2025)
